Compound activity: PubChem BioAssay, several laboratories
Sampled rows, rich in hits. Any-hit rate of the full collection: about 2.3%.
TPT1 inhibitor: blocks Candida albicans tRNA 2'-phosphotransferase | recombinant caTPT1, FP RNA substrate dephosphorylation | AID 1962 | hit rate 0.81% among 300,000 | inhibition, % at 5 µM;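 active means inhibition above the mean of all tested compounds plus 3 SD, set per screening campaign, cut at about 24% in these data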
CSN inh: blocks human CSN-mediated cullin deneddylation. Q92905. Purified CSN, SCF-Nedd8-OG deneddylation, fluorescence polarization. inhibition, % at 12.5 µM. hit rate 0.38% among 360,000;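 active means pattern-corrected inhibition above about 35%, with an unprinted fluorescence ratio check between 0.5 and 1.5, limit read from the data, passing the limit was not always enough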
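Assay system: purified human Csn5 enzyme expressed in HEK293T cells; Input: 0.24 nM Csn5 enzyme, final concentration; Reagent: 10 nM SCFSkp2-Nedd8OG; Compound dosing: 12.5 µM single point; Times: reaction 90 min, room temperature; Technique: fluorescence polarization readout.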
HNF4A DNA FP: change in binding of human HNF4 alpha to DNA. P41235. HNF4a-FITC DNA binding, fluorescence polarization, 1 h. activity change, % at 10 µM. hit rate 0.3% among 360,000; in the data active means activity change above about 30%, passing the limit was not always enough
Rpn11 inh: inhibitors of human proteasome Rpn11; human 26S proteasome, Ub4-pepOG fluorescence polarization; 20S core pre-blocked with epoxomicin; inhibition, % at 20 µM; hit rate 0.59% among 360,000;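 active means inhibition at 20 µM, scaled to each plate's controls, above about 33%, limit read from the data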
Myeloid diff 2: compounds promoting myeloid differentiation; hit rate 1% among 360,000; calls only at 10 µM; ER-HoxA9 myeloid progenitors, lysozyme-GFP differentiation, flow cytometry;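 active means normalized GFP-positive differentiation at or above the plate's own cutoff, the solvent-only control mean plus 3 SD; inconclusive means no clear call, values can overlap the other calls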;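 further: cells exposed to compound for four days before flow analysis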
CSN5 deneddyl: Csn5 (human) deneddylation inhibition, single-concentration validation; shares compounds with CSN inh; Csn5 deneddylation of SCF-Nedd8OG, fluorescence polarization, 90 min; inhibition, % at 16.6 µM; hit rate 62% among 540; in the data active means inhibition above about 50%
MMP2 cntr CSN: blocks human MMP-2 in a CSN deneddylation counter-screen | shares compounds with CSN inh | recombinant MMP-2, FRET substrate fluorescence, 60 min | inhibition, % at 16.6 µM | hit rate 33% among 540 | AID 720655;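 active means corrected plate-normalized z-score of 5 or more, or -5 or less, or inhibition of 15% or more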
Thrombin counter: thrombin (bovine) inhibition, counter-screen for CSN hits; shares compounds with CSN inh; bovine thrombin cleavage of Ub4-pepOG, fluorescence polarization; inhibition, % at 16.6 µM; hit rate 49% among 540; AID 720656;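 active means inhibition at or above a set limit, with a fluorescence interference ratio between 0.5 and a set maximum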
Target sequence (P00735 whole entry, looked up): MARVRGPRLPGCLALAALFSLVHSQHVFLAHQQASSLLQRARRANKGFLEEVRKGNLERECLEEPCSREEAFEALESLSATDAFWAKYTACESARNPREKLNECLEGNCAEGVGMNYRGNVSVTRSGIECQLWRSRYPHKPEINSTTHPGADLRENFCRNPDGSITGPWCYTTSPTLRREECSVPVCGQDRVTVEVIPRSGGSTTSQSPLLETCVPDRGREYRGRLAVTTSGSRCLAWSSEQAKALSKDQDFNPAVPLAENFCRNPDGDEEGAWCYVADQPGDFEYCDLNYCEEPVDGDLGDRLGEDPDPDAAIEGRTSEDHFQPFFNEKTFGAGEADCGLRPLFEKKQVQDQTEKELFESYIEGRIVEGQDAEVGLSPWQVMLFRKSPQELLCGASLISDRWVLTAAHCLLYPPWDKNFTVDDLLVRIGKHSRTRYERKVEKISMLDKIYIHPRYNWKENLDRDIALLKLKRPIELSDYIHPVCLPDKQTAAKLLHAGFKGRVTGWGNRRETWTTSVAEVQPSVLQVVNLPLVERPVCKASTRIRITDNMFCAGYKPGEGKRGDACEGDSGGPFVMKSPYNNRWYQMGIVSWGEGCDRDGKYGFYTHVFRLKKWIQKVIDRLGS
Of the large screens only hits and unclear results are named; the others gave an inactive call (follow-up assays come after a bar, where shown).

COc1ccc(Cl)cc1Cn1c(C)c(C(=O)NCc2ccc(F)cc2)sc1=O	none (no result: TPT1 inhibitor)
C#CCN1C(=O)S/C(=C\c2ccc(-c3ccc(C(=O)O)cc3C)o2)C1=O	CSN inh 39 | MMP2 cntr CSN inactive | Thrombin counter 37
COCCNC(=O)C1(C)CCCN(Cc2cn(C)c3ccccc23)C1 (stereo not drawn)	none (no result: TPT1 inhibitor)
O=C1c2c(O)ccc(O)c2C(=O)c2c(NCCNCCO)ccc(NCCNCCO)c21	CSN inh 44, Rpn11 inh 43, Myeloid diff 2 inconclusive | CSN5 deneddyl inactive | MMP2 cntr CSN 31 | Thrombin counter inactive
CC(C)Cn1c(N)c(C(=O)NCC2CCCO2)c2nc3ccccc3nc21 (stereo not drawn)	CSN inh 43, Myeloid diff 2 active | CSN5 deneddyl 103 | MMP2 cntr CSN inactive | Thrombin counter inactive
O=c1c2ccccc2sc2nc(CCl)nn12	none (no result: TPT1 inhibitor)
O=C(Nc1ccc(F)cc1)C(c1ccnc2ccccc12)N1CCN(c2cccc(C(F)(F)F)n2)CC1 (stereo not drawn)	none (no result: TPT1 inhibitor, Rpn11 inh)
CCOC(=O)[C@]12CCCC=C1N(CCc1ccc(OC)c(OC)c1)C(=O)[C@H](CC(=O)N1CCCC1)C2	none (no result: TPT1 inhibitor, Rpn11 inh)
O=C(c1cccs1)N1CCN(C2CCCCC2)CC1	none
Cn1c(=O)oc2cc(S(=O)(=O)NC3CCCCC3)ccc21	none
c1nc(SSc2ncnc3nc[nH]c23)c2[nH]cnc2n1	Myeloid diff 2 inconclusive (no result: TPT1 inhibitor)
CC(=O)Nc1ccccc1-c1nc2cc(C#N)c(C#N)cc2[nH]c1=O	none
CCn1cc(C(=O)NCC(OC)OC)c(=O)c2cc(S(=O)(=O)N3CCCC3)ccc21	none
CCOC(=O)C(C)N1C(=O)S/C(=C\c2ccc(-c3ccccc3C(=O)O)o2)C1=O (stereo not drawn)	CSN inh 48 | MMP2 cntr CSN 25 | Thrombin counter inactive
O=C1/C(=C\c2ccc(O)c(O)c2)SC(=S)N1Cc1ccccc1	CSN inh 55, HNF4A DNA FP 68, Myeloid diff 2 active (not shown: TPT1 inhibitor, Rpn11 inh) | CSN5 deneddyl inactive | MMP2 cntr CSN inactive | Thrombin counter 68
CS(=O)(=O)N1N=C(c2ccc(Br)cc2)CC1c1cccs1 (stereo not drawn)	none
CCN(CC)c1ccc(C(=O)O)cc1	none
Cc1ccc(/C=C2\SC(=S)N(Cc3ccccc3)C2=O)o1	TPT1 inhibitor 39, CSN inh 115 (not shown: Rpn11 inh) | CSN5 deneddyl 108 | MMP2 cntr CSN inactive | Thrombin counter 24
O=S(=O)(Nc1c(S(=O)(=O)c2ccccc2)c2nc3ccccc3nc2n1C1CCCCC1)c1ccccc1	CSN inh 58 | CSN5 deneddyl inactive | MMP2 cntr CSN inactive | Thrombin counter inactive
CCOc1cc(/C=N/NC(=O)c2ccc(-c3csc(Nc4ccc(C)cc4)n3)cc2)ccc1OCC(=O)O	CSN inh 49 (no result: TPT1 inhibitor) | CSN5 deneddyl inactive | MMP2 cntr CSN 30 | Thrombin counter inactive
N=C(N)c1ccc(/C=C/c2ccc(C(=N)N)cc2O)cc1	CSN inh 46 | CSN5 deneddyl inactive | MMP2 cntr CSN inactive | Thrombin counter 32
CCN1C(=O)/C(=C/N2CCc3ccccc32)SC1=S	CSN inh 37 (not shown: Rpn11 inh) | CSN5 deneddyl 104 | MMP2 cntr CSN inactive | Thrombin counter inactive
CCCN1CCC(=O)N([C@H](CSc2ccccc2)Cc2ccccc2)CC1	none
O=[N+]([O-])c1ccc(C2=NN(c3ccccc3)C(c3ccco3)C2)cc1 (stereo not drawn)	CSN inh 63, Myeloid diff 2 active (not shown: TPT1 inhibitor, Rpn11 inh) | CSN5 deneddyl 176 | MMP2 cntr CSN inactive | Thrombin counter inactive
COc1cccc(/C=N/NC(=O)c2c(-c3ccccc3)noc2C)c1OC	none
O=C1C(=O)N(CCc2c[nH]c3ccccc23)C(c2cccnc2)/C1=C(/O)c1ccccc1 (stereo not drawn)	none (no result: CSN inh, HNF4A DNA FP, Rpn11 inh, Myeloid diff 2)
COCc1ccc(C(=O)N2CCCC(N3CCN(c4ccc(F)cc4)CC3)C2)o1 (stereo not drawn)	none
CCC(C)(C)NC(=O)C(c1ccc(OC)cc1)N(C(=O)CCC(=O)Nc1cc(C)on1)c1ccccc1F (stereo not drawn)	none
O=C(O)c1ccc(-n2cccc2/C=N\NC(=O)c2cc3cc(Br)ccc3o2)cc1	CSN inh 43 | CSN5 deneddyl inactive | MMP2 cntr CSN 21 | Thrombin counter 22
